This is an account of results in ChEMBL document CHEMBL4004850, “Rational design of reversible inhibitors for trehalose 6-phosphate phosphatases” (Eur J Med Chem, 2017).

The test system of assay [1] is Mycobacterium tuberculosis. Put plainly: Inhibition of Mycobacterium tuberculosis T6PP using T6P as substrate assessed as fraction of enzyme unbound with compound by measuring ratio of initial velocities of T6P substrate hydrolysis in presence and absence of compound at 1 mM after 5 mins by BioMol green dye based HTS assay. Put shortly:
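Mt-T6PP (5–25 nM, freshly purified) in 25 mM Hepes pH 7.5, 50 mM NaCl, 5 mM MgCl₂, 5% glycerol at 25 °C. T6P at Km. Initial velocity was measured with and without 1 mM inhibitor; released phosphate read as absorbance at 625 nm after 30 min incubation. VI/V is the unbound-enzyme fraction.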

The nature of assay [2]: Inhibition of Mycobacterium tuberculosis T6PP using T6P as substrate by Lineweaver-Burk plot analysis. Put shortly: (§1)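 Continuous phosphate-release assay (EnzChek, MESG/purine nucleoside phosphorylase) at 25 °C. Initial velocities of T6P hydrolysis by T6PP were taken at varied T6P with inhibitor at 0, Ki and 2×Ki. Km and Vmax come from double-reciprocal plots.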
The test system of assay [3] is Mycobacterium tuberculosis. Put plainly: Inhibition of Mycobacterium tuberculosis T6PP assessed as Vmax for substrate using T6P as substrate by Lineweaver-Burk plot analysis. The procedure, abridged:
as §1

The test system of assay [4] is Mycobacterium tuberculosis. Put plainly: Inhibition of Mycobacterium tuberculosis T6PP assessed as Km for substrate using T6P as substrate at 1 mM by Lineweaver-Burk plot analysis. Put shortly:
as §1

Turning to `CC(=O)Nc1ccc(O[C@@H]2O[C@H](COS(=O)(=O)O)[C@@H](O)[C@H](O)[C@H]2O)cc1`, in assay [1], the Ratio came to 0.94.

For the molecule `O=S(=O)(O)OCc1cccc(O[C@@H]2O[C@H](CO)[C@@H](O)[C@H](O)[C@H]2O)c1`, the Ratio in assay [1] came to 0.96.

Take `CCCCCCCCO[C@@H]1O[C@H](COS(=O)(=O)O)[C@@H](O)[C@H](O)[C@H]1O`: the Ratio in assay [1] turned out to be 0.83.

Regarding `O=S(=O)(O)OC[C@H]1O[C@@H](Oc2ccccc2CO)[C@H](O)[C@@H](O)[C@@H]1O`, in assay [1], the Ratio was 0.89.

For the molecule `CO[C@H]1O[C@H](COS(=O)(=O)O)[C@@H](O)[C@H](O)[C@H]1OCc1ccccc1`, the Ratio in assay [1] stood at 1.01.

On to `OC[C@H]1O[C@@H](NC(=S)Nc2ccccc2)[C@H](O)[C@@H](O)[C@@H]1O`, for which the Ratio in assay [1] amounted to 1.04.

For the molecule `CO[C@H]1O[C@H](COS(=O)(=O)O)[C@@H](O)[C@H](OCc2ccccc2)[C@H]1O`, in assay [1], the Ratio worked out at 1.16.

A word on the Ki: it is the equilibrium dissociation constant of an inhibitor or competing ligand from its target. On to `O=S(=O)(O)OC[C@H]1O[C@H](O[C@H]2O[C@H](CO)[C@@H](O)[C@H](O)[C@H]2O)[C@H](O)[C@@H](O)[C@@H]1O`, for which affinity in assay [2] was put at a Ki of 130 µM. Also, in assay [1], the Ratio was determined as 0.43.

For `COc1cc(C=O)cc(OC)c1O[C@@H]1O[C@H](COS(=O)(=O)O)[C@@H](O)[C@H](O)[C@H]1O`, in assay [1], the Ratio amounted to 1.09.

As for `CCCCCCc1ccc(O[C@H]2O[C@H](COS(=O)(=O)O)[C@@H](O)[C@H](O)[C@H]2O)cc1`, the Ki in assay [2] was > 400 µM.

Take `OC[C@H]1O[C@@H](Oc2ccccc2)[C@H](O)[C@@H](O)[C@@H]1O`: the Ratio in assay [1] is 0.81.

Regarding `O=S(=O)(O)OC[C@H]1O[C@H](Oc2ccccc2)[C@H](O)[C@@H](O)[C@@H]1O`, the Ratio in assay [1] was 1.17.

On to `CO[C@H]1O[C@H](COS(=O)(=O)O)[C@@H](OCc2ccccc2)[C@H](O)[C@H]1O`, for which, in assay [1], the Ratio came out at 1.11.

Regarding `O=S(=O)(O)OC[C@H]1O[C@@H](Oc2ccccc2)[C@H](O)[C@@H](O)[C@@H]1O`, in assay [1], the Ratio came out at 0.94.

Take `OC[C@H]1O[C@H](Oc2ccccc2)[C@H](O)[C@@H](O)[C@@H]1O`: the Ratio in assay [1] worked out at 0.88.

As to `OC[C@H]1O[C@H](O[C@H]2O[C@H](CO)[C@@H](O)[C@H](O)[C@H]2O)[C@H](O)[C@@H](O)[C@@H]1O` [TREHALOSE], in assay [1], the Ratio is 0.83.

Turning to `O=P(O)(O)OC[C@H]1O[C@@H](Oc2ccccc2)[C@H](O)[C@@H](O)[C@@H]1O`, in assay [1], the Ratio stood at 0.94.

As a reminder, the Vmax is the rate approached at saturating substrate. Broadly, the Km is the concentration of substrate that gives half-maximal velocity. As to `O=Cc1cccc(O[C@@H]2O[C@H](COS(=O)(=O)O)[C@@H](O)[C@H](O)[C@H]2O)c1`, the Vmax in assay [3] turned out to be 0.247 µM/s. In addition, the inhibitory constant (Ki) in assay [2] was determined as 1700 µM. For the same molecule, the Km in assay [4] turned out to be 712 µM. Further, in assay [1], the Ratio is 0.67.

Consider `O=S(=O)(O)OC[C@H]1O[C@H](O)[C@H](O)[C@@H](O)[C@@H]1O`, for which the Ratio in assay [1] was determined as 0.97.

For `OC[C@H]1O[C@@H](n2cc(-c3ccccc3)nn2)[C@H](O)[C@@H](O)[C@@H]1O`, in assay [1], the Ratio worked out at 0.95.

As for `O=S(=O)(O)OC[C@H]1O[C@@H](Oc2cccc3ccccc23)[C@H](O)[C@@H](O)[C@@H]1O`, the Ratio in assay [1] stood at 0.85.

In the case of `OC[C@H]1O[C@@H](Nc2ccccc2)[C@H](O)[C@@H](O)[C@@H]1O`, in assay [1], the Ratio amounted to 0.88.

On to `O=S(=O)(O)OC[C@H]1O[C@@H](Oc2ccc(CO)cc2)[C@H](O)[C@@H](O)[C@@H]1O`, for which, in assay [1], the Ratio is 0.85.

For `O=S(=O)(O)OC[C@H]1O[C@H](OCc2ccccc2)[C@H](O)[C@@H](O)[C@@H]1O`, the Ratio in assay [1] came to 0.83.

`CO[C@H]1O[C@H](COS(=O)(=O)O)[C@@H](O)[C@H](O)[C@H]1O`: the Ratio in assay [1] stood at 0.91.

Consider `O=Cc1ccc(O[C@@H]2O[C@H](COS(=O)(=O)O)[C@@H](O)[C@H](O)[C@H]2O)cc1`, for which, in assay [1], the Ratio amounted to 0.87.

In the case of `Nc1ccc(O[C@@H]2O[C@H](COS(=O)(=O)O)[C@@H](O)[C@H](O)[C@H]2O)cc1`, in assay [1], the Ratio turned out to be 1.

Consider `O=[N+]([O-])c1ccc(O[C@@H]2O[C@H](COS(=O)(=O)O)[C@@H](O)[C@H](O)[C@H]2O)cc1`, for which the Ratio in assay [1] came to 1.27.

With `NS(=O)(=O)OCc1cccc(N[C@@H]2O[C@H](CO)[C@@H](O)[C@H](O)[C@H]2O)c1`, the Ratio in assay [1] came to 1.17.

As for `O=S(=O)(O)OC[C@H]1O[C@@H](Oc2ccc(F)c(F)c2)[C@H](O)[C@@H](O)[C@@H]1O`, the Ratio in assay [1] was 0.8.

Take `CCCCCCc1ccc(O[C@@H]2O[C@H](COS(=O)(=O)O)[C@@H](O)[C@H](O)[C@H]2O)cc1`: the Ki in assay [2] was > 400 µM.

As for `O=S(=O)(O)OC[C@H]1O[C@@H](Oc2ccc(-c3ccccc3)cc2)[C@H](O)[C@@H](O)[C@@H]1O`, the Vmax in assay [3] came out at 0.0271 µM/s. This molecule also gave an inhibition constant Ki in assay [2] of 1600 µM. Also, the Km in assay [4] was found to be 838 µM. In assay [1], the Ratio came out at 0.58.

In the case of `O=S(=O)(O)OC[C@H]1O[C@@H](n2cc(-c3ccccc3)nn2)[C@H](O)[C@@H](O)[C@@H]1O`, the Ratio in assay [1] is 0.98.

On to `O=Cc1ccccc1O[C@@H]1O[C@H](COS(=O)(=O)O)[C@@H](O)[C@H](O)[C@H]1O`, for which the Ratio in assay [1] is 1.17.

Turning to `O=S(=O)(O)OC[C@H]1O[C@@H](Oc2cccc(CO)c2)[C@H](O)[C@@H](O)[C@@H]1O`, the Ratio in assay [1] was 0.69.

On to `CCCCCCCCc1ccc(O[C@@H]2O[C@H](COS(=O)(=O)O)[C@@H](O)[C@H](O)[C@H]2O)cc1`, for which the Ki in assay [2] was > 300 µM. The Ratio in assay [1] was 0.42.

Turning to `CCCCCCCCc1ccc(O[C@H]2O[C@H](COS(=O)(=O)O)[C@@H](O)[C@H](O)[C@H]2O)cc1`, the affinity in assay [2], expressed as Ki, was 100 µM.
